{
  "source": "ChEMBL document CHEMBL5653631",
  "about": "“A Potent and Selective ULK1 Inhibitor Suppresses Autophagy and Sensitizes Cancer Cells to Nutrient Stress” (iScience, 2018)",
  "key": {"[1]": {"molecular_target": "T1, Serine/threonine-protein kinase Sgk2 (Homo sapiens) (UniProt Q9HBY8)", "T1 sequence (whole entry)": "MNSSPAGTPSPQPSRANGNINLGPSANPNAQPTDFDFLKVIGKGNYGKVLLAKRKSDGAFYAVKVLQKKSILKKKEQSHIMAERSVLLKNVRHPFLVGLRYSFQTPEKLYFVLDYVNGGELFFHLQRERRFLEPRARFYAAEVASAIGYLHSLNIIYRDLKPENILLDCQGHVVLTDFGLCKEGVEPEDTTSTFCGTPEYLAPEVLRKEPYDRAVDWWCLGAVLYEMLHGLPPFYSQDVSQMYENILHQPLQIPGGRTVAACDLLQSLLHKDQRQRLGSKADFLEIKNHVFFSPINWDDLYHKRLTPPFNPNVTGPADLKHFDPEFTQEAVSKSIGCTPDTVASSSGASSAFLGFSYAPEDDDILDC", "test": "Inhibition of human recombinant SGK2 at 40 nM related to control ULK1"}, "[2]": {"molecular_target": "T2, Ephrin type-B receptor 3 (Homo sapiens) (UniProt P54753)", "T2 sequence (whole entry)": "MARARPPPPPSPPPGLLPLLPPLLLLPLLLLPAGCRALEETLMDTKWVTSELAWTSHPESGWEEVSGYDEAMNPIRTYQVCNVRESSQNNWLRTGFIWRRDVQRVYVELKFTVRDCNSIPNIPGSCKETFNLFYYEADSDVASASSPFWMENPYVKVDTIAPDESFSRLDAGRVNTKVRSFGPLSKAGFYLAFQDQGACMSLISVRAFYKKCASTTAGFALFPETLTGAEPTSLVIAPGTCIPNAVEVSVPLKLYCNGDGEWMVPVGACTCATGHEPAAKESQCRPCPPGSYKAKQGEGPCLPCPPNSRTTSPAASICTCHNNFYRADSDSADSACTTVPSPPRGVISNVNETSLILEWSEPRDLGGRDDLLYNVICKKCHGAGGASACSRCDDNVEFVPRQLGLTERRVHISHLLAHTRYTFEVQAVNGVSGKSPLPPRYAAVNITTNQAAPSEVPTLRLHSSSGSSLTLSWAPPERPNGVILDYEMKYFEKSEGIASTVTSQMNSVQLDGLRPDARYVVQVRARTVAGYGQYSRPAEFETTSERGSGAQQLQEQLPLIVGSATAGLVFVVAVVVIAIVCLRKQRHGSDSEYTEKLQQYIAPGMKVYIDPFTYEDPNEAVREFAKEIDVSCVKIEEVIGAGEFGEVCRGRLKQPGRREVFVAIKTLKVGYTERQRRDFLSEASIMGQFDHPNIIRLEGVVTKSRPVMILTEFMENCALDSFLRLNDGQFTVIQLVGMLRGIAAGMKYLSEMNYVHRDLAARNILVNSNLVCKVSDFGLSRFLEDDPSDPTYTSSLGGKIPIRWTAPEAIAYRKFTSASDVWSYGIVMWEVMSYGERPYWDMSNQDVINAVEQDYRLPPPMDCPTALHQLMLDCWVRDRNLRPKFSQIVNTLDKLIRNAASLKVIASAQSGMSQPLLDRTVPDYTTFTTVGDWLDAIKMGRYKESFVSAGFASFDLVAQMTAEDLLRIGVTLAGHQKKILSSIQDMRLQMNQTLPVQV", "test": "Inhibition of human recombinant EphB3 at 500 nM related to control ULK1"}, "[3]": {"molecular_target": "Myosin light chain kinase, smooth muscle (Homo sapiens) (UniProt Q15746)", "sequence (Q15746 whole entry)": "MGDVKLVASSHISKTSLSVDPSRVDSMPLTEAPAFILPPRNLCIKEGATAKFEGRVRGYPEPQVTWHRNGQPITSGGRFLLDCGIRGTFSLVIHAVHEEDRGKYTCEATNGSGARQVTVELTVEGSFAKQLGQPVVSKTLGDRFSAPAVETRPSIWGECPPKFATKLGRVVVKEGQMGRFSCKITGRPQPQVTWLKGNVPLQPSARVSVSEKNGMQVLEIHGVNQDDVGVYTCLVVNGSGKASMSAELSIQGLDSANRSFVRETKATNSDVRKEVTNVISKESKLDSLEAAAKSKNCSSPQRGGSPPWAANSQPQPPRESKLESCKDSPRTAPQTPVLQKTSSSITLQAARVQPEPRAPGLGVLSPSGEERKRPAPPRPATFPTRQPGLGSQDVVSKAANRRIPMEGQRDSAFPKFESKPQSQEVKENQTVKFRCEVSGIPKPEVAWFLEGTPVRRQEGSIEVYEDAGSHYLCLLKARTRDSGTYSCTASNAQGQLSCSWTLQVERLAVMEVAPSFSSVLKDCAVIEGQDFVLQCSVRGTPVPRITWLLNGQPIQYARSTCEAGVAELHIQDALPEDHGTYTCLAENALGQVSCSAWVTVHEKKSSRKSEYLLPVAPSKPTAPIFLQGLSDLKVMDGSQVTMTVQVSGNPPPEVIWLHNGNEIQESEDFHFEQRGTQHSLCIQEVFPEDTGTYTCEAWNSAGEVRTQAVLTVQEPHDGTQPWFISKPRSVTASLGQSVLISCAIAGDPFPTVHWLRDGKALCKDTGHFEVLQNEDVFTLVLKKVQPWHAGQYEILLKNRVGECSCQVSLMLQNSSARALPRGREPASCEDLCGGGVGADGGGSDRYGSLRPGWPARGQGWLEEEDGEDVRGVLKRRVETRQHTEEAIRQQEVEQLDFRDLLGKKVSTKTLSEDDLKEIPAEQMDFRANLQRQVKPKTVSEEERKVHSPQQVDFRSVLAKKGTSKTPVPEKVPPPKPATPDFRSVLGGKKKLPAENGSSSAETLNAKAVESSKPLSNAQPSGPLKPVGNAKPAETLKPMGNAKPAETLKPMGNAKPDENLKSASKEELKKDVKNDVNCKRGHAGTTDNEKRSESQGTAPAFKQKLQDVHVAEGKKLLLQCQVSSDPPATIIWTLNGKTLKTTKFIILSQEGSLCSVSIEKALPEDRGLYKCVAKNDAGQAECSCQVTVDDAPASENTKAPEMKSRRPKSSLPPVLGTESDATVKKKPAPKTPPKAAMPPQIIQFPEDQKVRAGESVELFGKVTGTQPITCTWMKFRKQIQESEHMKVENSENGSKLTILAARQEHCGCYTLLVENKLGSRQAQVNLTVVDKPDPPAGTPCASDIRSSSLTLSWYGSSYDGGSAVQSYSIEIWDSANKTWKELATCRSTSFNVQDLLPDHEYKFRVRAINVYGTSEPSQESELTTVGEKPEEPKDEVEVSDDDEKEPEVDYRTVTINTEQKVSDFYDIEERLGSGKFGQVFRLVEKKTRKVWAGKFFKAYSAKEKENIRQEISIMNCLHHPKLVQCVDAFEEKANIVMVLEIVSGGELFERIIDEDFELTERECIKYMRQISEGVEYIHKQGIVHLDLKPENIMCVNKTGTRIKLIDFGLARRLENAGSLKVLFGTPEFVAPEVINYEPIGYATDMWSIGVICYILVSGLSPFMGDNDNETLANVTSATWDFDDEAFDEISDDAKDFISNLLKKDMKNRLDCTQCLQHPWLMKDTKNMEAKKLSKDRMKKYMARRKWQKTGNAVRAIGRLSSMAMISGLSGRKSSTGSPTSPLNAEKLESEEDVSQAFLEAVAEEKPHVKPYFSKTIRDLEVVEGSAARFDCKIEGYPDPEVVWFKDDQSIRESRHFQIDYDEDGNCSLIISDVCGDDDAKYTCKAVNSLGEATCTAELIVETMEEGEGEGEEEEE", "test": "Inhibition of human recombinant smMLCK at 500 nM related to control ULK1"}, "[4]": {"molecular_target": "T3, Ephrin type-B receptor 2 (Homo sapiens) (UniProt P29323)", "T3 sequence (whole entry)": "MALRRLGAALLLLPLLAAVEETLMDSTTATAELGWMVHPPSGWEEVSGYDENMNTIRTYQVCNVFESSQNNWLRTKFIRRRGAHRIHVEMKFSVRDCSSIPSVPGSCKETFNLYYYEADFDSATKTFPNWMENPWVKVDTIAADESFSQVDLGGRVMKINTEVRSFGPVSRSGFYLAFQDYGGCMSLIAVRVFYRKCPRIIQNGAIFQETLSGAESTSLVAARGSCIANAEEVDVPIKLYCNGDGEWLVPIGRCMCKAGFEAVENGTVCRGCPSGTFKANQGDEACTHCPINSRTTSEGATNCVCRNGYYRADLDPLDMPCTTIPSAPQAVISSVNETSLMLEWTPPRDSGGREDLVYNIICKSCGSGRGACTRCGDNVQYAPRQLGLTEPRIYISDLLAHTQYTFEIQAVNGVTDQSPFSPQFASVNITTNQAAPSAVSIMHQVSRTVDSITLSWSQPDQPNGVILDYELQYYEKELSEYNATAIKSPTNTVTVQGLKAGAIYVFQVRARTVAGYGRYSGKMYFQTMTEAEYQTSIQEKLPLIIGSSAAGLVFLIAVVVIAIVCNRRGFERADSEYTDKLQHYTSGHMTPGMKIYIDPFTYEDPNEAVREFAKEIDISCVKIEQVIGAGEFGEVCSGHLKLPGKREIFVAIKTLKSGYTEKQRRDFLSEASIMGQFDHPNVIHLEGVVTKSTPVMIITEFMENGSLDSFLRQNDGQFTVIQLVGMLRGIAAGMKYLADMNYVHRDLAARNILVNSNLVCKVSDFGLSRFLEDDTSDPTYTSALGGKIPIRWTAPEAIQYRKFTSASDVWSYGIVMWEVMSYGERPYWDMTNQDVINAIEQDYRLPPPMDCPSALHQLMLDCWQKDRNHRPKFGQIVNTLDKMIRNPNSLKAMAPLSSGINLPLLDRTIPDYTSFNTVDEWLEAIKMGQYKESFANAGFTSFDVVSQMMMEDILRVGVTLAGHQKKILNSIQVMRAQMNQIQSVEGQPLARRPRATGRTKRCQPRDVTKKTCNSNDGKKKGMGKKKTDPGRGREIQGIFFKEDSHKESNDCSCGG", "test": "Inhibition of human recombinant EphB2 at 500 nM in presence of ATP by radiometric assay relative to control"}, "[5]": {"molecular_target": "Epidermal growth factor receptor (Homo sapiens) (UniProt P00533)", "sequence (P00533 whole entry)": "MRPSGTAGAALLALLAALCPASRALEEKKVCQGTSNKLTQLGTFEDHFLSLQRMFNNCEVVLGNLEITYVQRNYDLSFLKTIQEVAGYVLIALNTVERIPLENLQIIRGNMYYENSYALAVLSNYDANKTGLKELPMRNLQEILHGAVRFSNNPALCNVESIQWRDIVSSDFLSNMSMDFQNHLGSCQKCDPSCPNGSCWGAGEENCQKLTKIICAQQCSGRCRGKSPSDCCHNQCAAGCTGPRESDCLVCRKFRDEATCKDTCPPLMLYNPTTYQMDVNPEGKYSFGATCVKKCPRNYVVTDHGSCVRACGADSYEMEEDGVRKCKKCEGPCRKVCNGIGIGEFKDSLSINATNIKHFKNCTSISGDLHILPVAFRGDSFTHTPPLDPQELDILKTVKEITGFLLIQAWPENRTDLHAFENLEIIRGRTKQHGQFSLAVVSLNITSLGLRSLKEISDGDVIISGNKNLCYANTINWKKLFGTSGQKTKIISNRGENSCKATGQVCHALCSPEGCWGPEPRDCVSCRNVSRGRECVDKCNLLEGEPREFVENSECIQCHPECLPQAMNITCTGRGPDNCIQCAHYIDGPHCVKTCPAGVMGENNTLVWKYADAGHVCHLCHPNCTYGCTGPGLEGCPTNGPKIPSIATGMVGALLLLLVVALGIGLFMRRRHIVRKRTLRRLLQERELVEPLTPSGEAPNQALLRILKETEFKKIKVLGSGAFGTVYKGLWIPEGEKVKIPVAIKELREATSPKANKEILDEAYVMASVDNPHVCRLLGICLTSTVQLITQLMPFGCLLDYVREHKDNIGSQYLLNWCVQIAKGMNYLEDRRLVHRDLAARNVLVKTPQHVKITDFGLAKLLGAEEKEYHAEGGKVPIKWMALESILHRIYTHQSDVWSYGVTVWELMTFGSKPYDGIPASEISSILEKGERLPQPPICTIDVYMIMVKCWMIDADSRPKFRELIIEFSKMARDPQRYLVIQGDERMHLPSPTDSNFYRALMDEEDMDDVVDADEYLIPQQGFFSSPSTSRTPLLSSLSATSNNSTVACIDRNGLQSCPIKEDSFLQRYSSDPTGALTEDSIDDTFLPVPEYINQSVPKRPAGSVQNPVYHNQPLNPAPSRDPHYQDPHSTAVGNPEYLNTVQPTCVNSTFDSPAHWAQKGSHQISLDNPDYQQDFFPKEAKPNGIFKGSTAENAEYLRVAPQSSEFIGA", "test": "Inhibition of human recombinant EGFR at 15 nM related to control ULK1"}, "[6]": {"molecular_target": "Cyclin-dependent kinase 3 (Homo sapiens) (UniProt Q00526)", "sequence (Q00526 whole entry, looked up)": "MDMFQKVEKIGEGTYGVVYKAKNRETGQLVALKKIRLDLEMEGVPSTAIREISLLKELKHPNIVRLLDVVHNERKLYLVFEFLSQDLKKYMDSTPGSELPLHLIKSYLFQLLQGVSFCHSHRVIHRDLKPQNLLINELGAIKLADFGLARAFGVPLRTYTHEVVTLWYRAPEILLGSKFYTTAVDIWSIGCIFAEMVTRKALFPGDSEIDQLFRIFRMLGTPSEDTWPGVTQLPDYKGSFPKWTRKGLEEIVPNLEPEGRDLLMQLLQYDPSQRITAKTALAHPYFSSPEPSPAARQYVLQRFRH", "test": "Inhibition of human recombinant CDK3 at 15 nM in presence of ATP by radiometric assay relative to control"}, "[7]": {"molecular_target": "Receptor tyrosine-protein kinase erbB-4 (Homo sapiens) (UniProt Q15303)", "sequence (Q15303 whole entry)": "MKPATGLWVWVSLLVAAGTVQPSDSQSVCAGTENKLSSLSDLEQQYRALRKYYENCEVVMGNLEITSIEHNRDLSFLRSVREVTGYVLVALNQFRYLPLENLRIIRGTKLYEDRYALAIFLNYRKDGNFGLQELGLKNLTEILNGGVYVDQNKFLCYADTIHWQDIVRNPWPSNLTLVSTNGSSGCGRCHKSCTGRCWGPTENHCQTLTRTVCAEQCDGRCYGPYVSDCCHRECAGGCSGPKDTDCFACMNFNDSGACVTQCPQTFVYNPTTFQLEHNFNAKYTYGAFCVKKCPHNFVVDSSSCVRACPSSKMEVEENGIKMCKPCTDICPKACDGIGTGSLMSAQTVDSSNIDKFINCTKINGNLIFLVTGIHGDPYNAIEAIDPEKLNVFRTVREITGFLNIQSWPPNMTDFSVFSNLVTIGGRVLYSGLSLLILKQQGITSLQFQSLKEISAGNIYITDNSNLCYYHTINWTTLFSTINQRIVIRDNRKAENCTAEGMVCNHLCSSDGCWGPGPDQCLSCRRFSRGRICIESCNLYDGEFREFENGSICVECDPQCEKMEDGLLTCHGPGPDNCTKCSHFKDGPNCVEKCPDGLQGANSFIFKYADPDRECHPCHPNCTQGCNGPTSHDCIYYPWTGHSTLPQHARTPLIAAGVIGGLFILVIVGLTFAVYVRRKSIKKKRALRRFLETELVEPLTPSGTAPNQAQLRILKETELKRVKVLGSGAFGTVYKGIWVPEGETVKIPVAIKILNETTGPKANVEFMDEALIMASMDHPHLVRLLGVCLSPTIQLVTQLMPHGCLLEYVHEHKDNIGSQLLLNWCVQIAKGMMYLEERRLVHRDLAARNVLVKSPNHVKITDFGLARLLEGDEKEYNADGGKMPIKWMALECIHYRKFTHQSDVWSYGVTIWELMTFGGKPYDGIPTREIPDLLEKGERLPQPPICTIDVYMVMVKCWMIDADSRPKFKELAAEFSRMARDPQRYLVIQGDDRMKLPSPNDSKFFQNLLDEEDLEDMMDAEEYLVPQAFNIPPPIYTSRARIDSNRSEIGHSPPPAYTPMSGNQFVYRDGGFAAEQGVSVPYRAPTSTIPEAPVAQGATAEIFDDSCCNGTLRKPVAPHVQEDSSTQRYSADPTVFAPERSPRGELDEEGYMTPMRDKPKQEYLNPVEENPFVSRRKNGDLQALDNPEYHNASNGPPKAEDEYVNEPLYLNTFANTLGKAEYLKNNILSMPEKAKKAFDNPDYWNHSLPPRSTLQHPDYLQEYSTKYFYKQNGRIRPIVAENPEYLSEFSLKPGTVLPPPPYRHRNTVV", "test": "Inhibition of human recombinant ErbB4 at 15 nM in presence of ATP by radiometric assay relative to control"}, "[8]": {"molecular_target": "Cyclin-dependent kinase-like 1 (Homo sapiens) (UniProt Q00532)", "sequence (Q00532 whole entry)": "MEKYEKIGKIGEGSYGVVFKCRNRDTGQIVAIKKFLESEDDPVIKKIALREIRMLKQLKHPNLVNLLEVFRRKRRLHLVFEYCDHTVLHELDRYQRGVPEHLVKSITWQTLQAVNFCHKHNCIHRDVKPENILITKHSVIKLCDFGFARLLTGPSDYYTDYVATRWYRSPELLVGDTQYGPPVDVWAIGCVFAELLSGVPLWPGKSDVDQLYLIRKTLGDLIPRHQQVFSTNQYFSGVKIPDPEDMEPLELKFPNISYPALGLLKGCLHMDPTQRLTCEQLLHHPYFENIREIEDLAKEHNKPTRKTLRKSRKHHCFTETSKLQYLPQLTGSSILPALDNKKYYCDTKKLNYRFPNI", "test": "Inhibition of human recombinant CDKL1 at 15 nM in presence of ATP by radiometric assay relative to control"}, "[9]": {"molecular_target": "RAC-beta serine/threonine-protein kinase (Homo sapiens) (UniProt P31751)", "test": "Inhibition of human recombinant AKT2 at 15 nM in presence of ATP by radiometric assay relative to control", "summary_of_the_method": "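Panel of 327 recombinant human kinases in radiometric activity assays, each screened in duplicate at a single inhibitor concentration; percent activity remaining relative to vehicle control, percent inhibition taken as 100 minus activity remaining.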"}},
  "data": [
    {"smiles": "O=C(N[C@@H](C1CC1)C(F)(F)F)c1cc(-c2cnn3cc(-c4ccc(F)cc4)cnc23)cs1", "values": [
      {"measurement": "fold change (FC)", "setting": "[1]", "value": 0.16}
    ]},
    {"smiles": "CNC(=O)c1ccccc1Oc1nc(Nc2cc(OC)c(OC)c(OC)c2)ncc1Br", "values": [
      {"measurement": "fold change (FC)", "setting": "[2]", "value": 0},
      {"measurement": "fold change (FC)", "setting": "[3]", "value": 0.07},
      {"measurement": "inhibition", "setting": "[4]", "value": 15, "unit": "%"}
    ]},
    {"smiles": "CC(C)[C@H](NC(=O)c1cc(-c2cnn3cc(-c4ccc(OCCN5CCCCC5)cc4)cnc23)cs1)C(F)(F)F", "values": [
      {"measurement": "fold change (FC)", "setting": "[5]", "value": 0.03},
      {"measurement": "inhibition", "setting": "[6]", "value": 5, "unit": "%"},
      {"measurement": "inhibition", "setting": "[7]", "value": 0, "unit": "%"},
      {"measurement": "inhibition", "setting": "[8]", "value": 24, "unit": "%"},
      {"measurement": "inhibition", "setting": "[9]", "value": 0, "unit": "%"}
    ]}
  ]
}
